Results published in ChEMBL document CHEMBL3785035, “Phase II Metabolic Pathways of Spectinamide Antitubercular Agents: A Comparative Study of the Reactivity of 4-Substituted Pyridines to Glutathione Conjugation” (Medchemcomm, 2016).

Legend:
Type in all cases: ADME, subcellular
Liver [1] = assay: (§1) Metabolic stability in human liver S9 fraction assessed as parent compound remaining at 100 uM preincubated for 5 mins followed by PAPS addition measured after 2 hrs by LC-MS/MS analysis; details: s9, 2 h, 100 µM
Procedure, shortened: (§2)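 Sulfation incubation: rat or human liver S9 at 2 mg/mL in 0.1 M potassium phosphate pH 7.4 with 1 mM MgCl2. Preincubated 5 min at 37 °C, then started with PAPS (0.2 mM in incubation). Controls lacked PAPS. Aliquots taken over 120 min and quenched in cold methanol with internal standard. LC-MS/MS read-out; parent remaining expressed against time zero.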

[2] = Half life in rat liver S9 fraction at 100 uM preincubated for 5 mins followed by glutathione addition measured after 2 hrs by LC-MS/MS analysis
Procedure, shortened: (§3)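 S9 (rat or human) at 10 mg/mL in 0.1 M potassium phosphate pH 7.4, with 1 mM MgCl2. Preincubated 5 min at 37 °C, 150 rpm, then started with glutathione (0.2 mM in incubation). Controls lacked glutathione. Sampled 0–120 min, quenched in ice-cold methanol with internal standard. Parent measured by HILIC LC-MS/MS and expressed as % of time zero. Mean with %CV.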

[3] = Metabolic stability in rat liver S9 fraction assessed as parent compound remaining at 100 uM preincubated for 5 mins followed by UDPGA addition measured after 2 hrs by LC-MS/MS analysis; details: read-out: Stability
Procedure, shortened: (§4)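 Glucuronidation: 2 mg/mL rat or human S9 in 0.1 M potassium phosphate pH 7.4, activated with alamethicin (50 μg) 15 min on ice. Then 1 mM MgCl2 was added, with 5 min preincubation at 37 °C. Started with UDPGA (5 mM in incubation); controls without UDPGA. Samples taken to 120 min and quenched with methanol plus internal standard. LC-MS/MS; % parent relative to time zero.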

[4] = Metabolic stability in human liver S9 fraction assessed as parent compound remaining at 100 uM preincubated for 5 mins followed by UDPGA addition measured after 2 hrs by LC-MS/MS analysis; details: read-out: Stability; procedure, shortened: as §4
[5] = Metabolic stability in human liver S9 fraction assessed as parent compound remaining at 100 uM preincubated for 5 mins followed by glutathione addition measured after 2 hrs by LC-MS/MS analysis; details: read-out: Stability; procedure, shortened: as §3
Liver [6] = assay: (§5) Metabolic stability in rat liver S9 fraction assessed as parent compound remaining at 100 uM preincubated for 5 mins followed by PAPS addition measured after 2 hrs by LC-MS/MS analysis; details: s9, 2 h, 100 µM; procedure, shortened: as §2
[7] = Half life in human liver S9 fraction at 100 uM preincubated for 5 mins followed by glutathione addition measured after 2 hrs by LC-MS/MS analysis; procedure, shortened: as §3
[8] = Metabolic stability in rat liver S9 fraction assessed as parent compound remaining at 100 uM preincubated for 5 mins followed by glutathione addition measured after 2 hrs by LC-MS/MS analysis; details: read-out: Stability; procedure, shortened: as §3
[9] = as §1; details: liver S9 fraction; procedure, shortened: as §2
[10] = as §5; details: liver S9 fraction, read-out: Stability; procedure, shortened: as §2

SMILES | Stability (Liver [1]) [%] | half-life at 100 µM [2] [h] | remaining at 2 h, 100 µM [3] [%] | remaining at 2 h, 100 µM [4] [%] | remaining at 2 h, 100 µM [5] [%] | Stability (Liver [6]) | half-life at 100 µM [7] [h] | remaining at 2 h, 100 µM [8] [%] | remaining at 2 h, 100 µM [9] [%] | remaining at 2 h, 100 µM [10] [%]
CN[C@@H]1[C@H](O)[C@H](NC)[C@H]2O[C@]3(O)[C@H](O[C@@H]2[C@H]1O)O[C@H](C)C[C@H]3NC(=O)Cc1cc(Cl)ccn1 | > 96 | 3.35 | > 93 | > 93 | 98.7 | 88% | > 50 | 71.9 |  | 
CC(=O)Nc1ccc(O)cc1 [ACETAMINOPHEN] |  | 1.48 |  |  | 74.5 |  | 4.4 | 43 |  | 
CN[C@@H]1[C@H](O)[C@H](NC)[C@H]2O[C@]3(O)[C@H](O[C@@H]2[C@H]1O)O[C@H](C)C[C@H]3NC(=O)Cc1cc(Cl)c(C)cn1 | 91 | 0.66 | > 93 | > 93 | 93.5 | Stable | 23 | 12.9 |  | 
CN[C@@H]1[C@H](O)[C@H](NC)[C@H]2O[C@]3(O)[C@H](O[C@@H]2[C@H]1O)O[C@H](C)C[C@H]3NC(=O)Cc1cc(Cl)c(OC)cn1 |  | 6.7 | > 93 | > 93 | 98.8 |  | > 50 | 81.1 | > 96 | > 95
CN[C@@H]1[C@H](O)[C@H](NC)[C@H]2O[C@]3(O)[C@H](O[C@@H]2[C@H]1O)O[C@H](C)C[C@H]3NC(=O)Cc1cc(Cl)c(F)cn1 |  | > 50 | > 93 | > 93 | 98.6 |  | > 50 | 98.6 | > 96 | > 95
CN[C@@H]1[C@H](O)[C@H](NC)[C@H]2O[C@]3(O)[C@H](O[C@@H]2[C@H]1O)O[C@H](C)C[C@H]3NC(=O)Cc1ccc(F)cn1 |  | 32.6 | > 93 | > 93 | 98.7 |  | > 50 | 96.6 | > 96 | > 95
CN[C@@H]1[C@H](O)[C@H](NC)[C@H]2O[C@]3(O)[C@H](O[C@@H]2[C@H]1O)O[C@H](C)C[C@H]3NC(=O)Cc1ccccn1 | > 96 | > 50 | > 93 | > 93 | 96.7 | 89% | 38 | 99.8 |  | 
CN[C@@H]1[C@H](O)[C@H](NC)[C@H]2O[C@]3(O)[C@H](O[C@@H]2[C@H]1O)O[C@H](C)C[C@H]3NC(=O)Cc1ccc(Cl)cn1 |  | > 50 | > 93 | > 93 | 99.9 |  | > 50 | 99.4 | > 96 | > 95
CN[C@@H]1[C@H](O)[C@H](NC)[C@H]2O[C@]3(O)[C@H](O[C@@H]2[C@H]1O)O[C@H](C)C[C@H]3NC(=O)Cc1ccc(O)cn1 |  | > 50 | > 93 | > 93 | 99.9 |  | > 50 | 98.6 | > 96 | > 95
